Reference: ChEMBL document CHEMBL1122480, “Synthesis and pharmacological studies of 4,4-disubstituted piperidines: a new class of compounds with potent analgesic properties” (J Med Chem, 1983)

Experiments:
[1] = system: Mus musculus; test: Analgesic activity in tail flick test, oral administration; type: functional
Outline: (§1)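 Mouse tail-flick test against a noxious heat stimulus (D'Amour–Smith method), with drug given by the stated route. […] Where no exact ED50 was obtained, the percentage of animals showing analgesia is reported.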

[2] = system: Mus musculus; test: Analgesic activity in tail flick test, subcutaneous administration; type: functional; outline: as §1
[3] = system: Mus musculus; test: Analgesic activity using PQW test, oral administration; type: functional
Outline: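 Oral drug in mice, followed by phenylbenzoquinone-induced writhing. Analgesia is scored as fewer abdominal contractions in a group of five animals than in a control group. ED50 is the dose that reduces contractions by 50%, estimated graphically by the Litchfield method. Otherwise the percentage of animals showing analgesia is given.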

[4] = target: T1, Opioid receptor (Rattus norvegicus, UniProt P33533+P34975+P33535); test: Inhibition of [3H]naloxone binding to rat brain membrane with 100 mM NaCl.
[5] = target: T1, Opioid receptor; test: Inhibition of [3H]-Naloxone binding to rat brain membrane without NaCl
[6] = system: Mus musculus; test: 5 HTP (5-hydroxytryptophan) antagonism in mouse 0.5 hr after subcutaneous administration (0.003-0.1 dose range).; type: functional; details: sc
Outline: (§2)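 Mice received drug sc over the stated dose range, then DL-5-hydroxytryptophan to induce head twitches. ED50 is the dose that cut the mean number of head twitches by 50% versus a saline-treated control group (N = 5-10). It was estimated graphically by the Litchfield method.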

[7] = system: Mus musculus; test: 5 HTP (5-hydroxytryptophan) antagonism in mouse 0.5 h after subcutaneous administration (0.03-0.1 dose range).; type: functional; details: sc; outline: as §2
[8] = Mus musculus, Tail, po, read-out: ED50
[9] = Mus musculus, Tail, sc, read-out: ED50
[10] = Mus musculus, po, read-out: ED50

Structure (SMILES) | ED50 [1, 8] [mg/kg] | ED50 [2, 9] [mg/kg] | ED50 [3, 10] [mg/kg] | further results
CC(C(=O)N(C)c1ccc(Cl)cc1)C1(O)CCN(CCc2ccccc2Cl)CC1.O=C(O)/C=C/C(=O)O (configuration not stated) | > 56 | 6.8 | 9.7 | –
CCCCC(C(=O)N(C)C1CCCCC1)C1(O)CCN(CCc2ccccc2Cl)CC1.O=C(O)/C=C/C(=O)O (configuration not stated) | > 100 | > 56 | > 56 | –
CCN(C(=O)C(C)(C)C1(O)CCN(CCc2ccccc2Cl)CC1)c1ccccc1OC.O=C(O)/C=C/C(=O)O | > 100 | > 56 | > 18 | IC50 [4]: 35 nM; IC50 [5]: 7.5 nM
CN(C(=O)C1(C2(O)CCN(CCc3ccccc3Cl)CC2)CCCC1)C1CCCCC1.O=C(O)/C=C/C(=O)O | 100 | > 56 | > 56 | –
CCCN(C(=O)C(C)C1(O)CCN(CCc2ccccc2Cl)CC1)c1ccccc1OC.O=C(O)/C=C/C(=O)O (configuration not stated) | 5.4 | 0.11 | 1.8 | IC50 [4]: 0.66 nM; IC50 [5]: 0.51 nM; ED50 [6]: 0.015 mg/kg
CC(C(=O)N(C)C1CCCCC1)C1(O)CCN(C)CC1.Cl (configuration not stated) | > 100 | > 56 | > 56 | –
COc1ccccc1NC(=O)C(C)(C)C1(O)CCN(CCc2ccccc2Cl)CC1.Cl | – | > 32 | < 56 | –
CCCN(C(=O)C(C)C1(OC(=O)CC)CCN(CCc2ccccc2Cl)CC1)c1ccccc1OC.O=C(O)/C=C\C(=O)O (configuration not stated) | 100 | 32 | 1 | –
CC(C(=O)N(C)C1CCCCC1)C1(O)CCN(CCc2ccccc2Cl)CC1.O=C(O)/C=C\C(=O)O (single isomer, unassigned; (-)) | – | – | – | ED50 [1]: 100 mg/kg; ED50 [2]: 42 mg/kg; ED50 [3]: 20 mg/kg
CCCCNC(=O)C(C)C1(O)CCN(CCc2ccccc2Cl)CC1 (configuration not stated) | < 100 | > 18 | > 32 | –
CCN(C(=O)C(C)C1(O)CCN(CCc2ccccc2Cl)CC1)c1ccccc1OC.O=C(O)/C=C/C(=O)O (configuration not stated) | 4.9 | 0.07 | 56 | IC50 [4]: 6.3 nM; ED50 [7]: 0.07 mg/kg; IC50 [5]: 0.94 nM
Cc1ccc(CCN2CCC(O)(C(C)C(=O)N(C)C3CCCCC3)CC2)cc1.Cl (configuration not stated) | 100 | > 3.2 | < 56 | –
Br.COc1cccc(CCN2CCC(O)(C(C)C(=O)N(C)C3CCCCC3)CC2)c1 (configuration not stated) | – | 18 | > 18 | –
CN(C(=O)C1(C2(O)CCN(CCc3ccccc3Cl)CC2)CC1)C1CCCCC1.O=C(O)/C=C\C(=O)O | – | 10 | > 56 | –
CN1CCC(=C2c3ccccc3CCc3sccc32)CC1 [PIZOTYLINE] | – | – | – | ED50 [6]: 0.015 mg/kg
CC(C(=O)N(C1CCCCC1)C(C)(C)C)C1(O)CCN(CCc2ccccc2Cl)CC1.O=C(O)/C=C/C(=O)O (configuration not stated) | > 56 | > 10 | < 56 | –
C#CCN(C(=O)C(C)C1(O)CCN(CCc2ccccc2Cl)CC1)c1ccccc1OC.O=C(O)/C=C\C(=O)O (configuration not stated) | 5.4 | 0.13 | 0.56 | IC50 [4]: 4.2 nM; IC50 [5]: 0.41 nM
CCCN(C(=O)C(C)C1(O)CCN(CCc2ccccc2Cl)CC1)C1CCCCC1 (configuration not stated) | 56 | > 10 | < 32 | –
CCOc1ccccc1N(C)C(=O)C(C)C1(O)CCN(CCc2ccccc2Cl)CC1.O=C(O)/C=C/C(=O)O (configuration not stated) | < 32 | 0.51 | 1.8 | IC50 [4]: 10 nM; IC50 [5]: 0.98 nM
CC(C(=O)N(C1CCCCC1)C1CCCCC1)C1(O)CCN(CCc2ccccc2Cl)CC1.Cl (configuration not stated) | > 100 | > 56 | < 56 | –
